Source: ChEMBL document CHEMBL1629654, “Breakthrough Aspergillus fumigatus and Candida albicans double infection during caspofungin treatment: laboratory characteristics and implication for susceptibility testing” (2009)
Values after ≈ are worked out from the molar mass of the structure shown. Active and inactive are the calls of the source. The calls are words filed in the database; no cut-off is given here.

How the values were obtained:
Candida albicans [1] = test: Antimicrobial activity against Candida albicans isolate R infected in NMRI mouse assessed as decrease in kidney bacterial burden at 6 mg/kg, ip measured on day 4; type: functional, organism-based; parameters: dose 6 mg/kg
Outline: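 NMRI mice (26 to 30 g), seven per group, were infected intravenously on day 0 with 1×10^5 CFU. They received caspofungin ip on days 1 to 3 in 0.5 ml; saline-treated mice served as controls. On day 4 the kidneys were removed and homogenized, and 10-fold dilutions were spot plated. Results are log10 CFU/ml homogenate (detection limit 50 CFU/ml), compared by Mann-Whitney test.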

Candida albicans [2] = test: Antimicrobial activity against Candida albicans isolate R at 1 ug/ml grown on RPMI 1640 medium after 24 hrs by disk diffusion method; type: functional
Outline: (§1)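 Disk diffusion on 90-mm RPMI 1640 with 2% glucose agar or on Mueller-Hinton agar. Plates were swabbed in three directions with a yeast suspension of 1–5 × 10^6 cells/ml. Paper disks (6 mm) held 1, 5 or 25 µg drug. Zone diameters were read at 24 and 48 h; values are means of two experiments.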

Candida albicans [3] = test: Antimicrobial activity against Candida albicans isolate C at 1 ug/ml after 48 hrs by agar dilution method; type: functional, organism-based
Outline: (§2)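 Agar dilution on Sabouraud agar with caspofungin at 0, 0.5, 1 and 2 per ml. Isolates were subcultured 2 days on CHROMagar. Suspensions of 1×10^6 to 5×10^6 CFU/ml in sterile water were diluted 1,500-fold, and approximately 3 to 15 cells were spread per agar surface. Growth or no growth was scored, with repeated testing.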

Candida albicans [4] = test: Antimicrobial activity against Candida albicans isolate C after 48 hrs by Etest; type: functional
Outline: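 Etest on RPMI 1640 agar with 2% glucose, run per the manufacturer's instructions. Index and control clinical blood isolates were tested in parallel.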

Candida albicans [5] = test: Antimicrobial activity against Candida albicans after 48 hrs
Nakaseomyces glabratus [6] = test: Antimicrobial activity against Candida glabrata after 48 hrs by broth microdilution method; type: functional
Pichia kudriavzevii [7] = test: Antimicrobial activity against Candida krusei after 48 hrs by broth microdilution method; type: functional
Clavispora lusitaniae = test: Antimicrobial activity against Candida lusitaniae after 24 hrs by M27-A3 method; type: functional
Candida albicans [8] = test: Antimicrobial activity against Candida albicans obtained from wound of patient 20 days after admission by EUCAST microdilution method; type: functional; settings: 480 h
Outline: (§3)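 EUCAST broth microdilution, plates read spectrophotometrically at 490 nm. MIC is the lowest dilution giving 50% growth inhibition. C. krusei […] control included in each run.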

Candida albicans [9] = test: Antimicrobial activity against Candida albicans isolate R at 0.5 ug/ml after 48 hrs by agar dilution method; type: functional, organism-based
Outline: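 Sabouraud agar wells contained caspofungin 0, 0.5, 1 or 2 µg/ml, or anidulafungin 0, 0.003, 0.125 or 0.5 µg/ml. Isolates were subcultured 2 days on CHROMagar. Suspensions of 1–5 × 10^6 CFU/ml in sterile water were diluted 1,500-fold, and 5 µl (about 3–15 cells) was spread per well. Growth was scored.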

Candida albicans [10] = test: Antimicrobial activity against Candida albicans isolate R at 1 ug/ml after 48 hrs by agar dilution method; type: functional, organism-based; outline: as §2
Candida albicans [11] = test: Antimicrobial activity against Candida albicans isolate S infected in NMRI mouse assessed as decrease in kidney bacterial burden at 6 mg/kg, ip measured on day 4; type: functional, organism-based; parameters: dose 6 mg/kg
Candida albicans [12] = test: Antimicrobial activity against Candida albicans isolate R at 25 ug/ml grown on RPMI 1640 medium after 48 hrs by disk diffusion method; type: functional; outline: as §1
Pichia kudriavzevii [13] = test: Antimicrobial activity against Candida krusei after 24 hrs by M27-A3 method; type: functional
Candida tropicalis [14] = test: Antimicrobial activity against Candida tropicalis after 48 hrs by Etest; type: functional
Candida albicans [15] = test: Antimicrobial activity against Candida albicans isolate R at 25 ug/ml grown on Muller-Hinton agar medium after 24 hrs by disk diffusion method; type: functional; outline: as §1
Candida albicans [16] = test: Antimicrobial activity against Candida albicans isolate S at 1 ug/ml grown on Muller-Hinton agar medium after 24 hrs by disk diffusion method; type: functional; outline: as §1
Candida albicans [17] = test: Antimicrobial activity against Candida albicans obtained from hemodialysis catheter tip 35 days after admission by Etest; type: functional
Outline: (§4)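 Etest on RPMI 1640 agar with 2% glucose, performed according to the manufacturer's recommendations.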

Candida albicans [18] = test: Antimicrobial activity against Candida albicans isolate S at 1 ug/ml grown on Muller-Hinton agar medium after 48 hrs by disk diffusion method; type: functional; outline: as §1
Debaryomyces hansenii = test: Antimicrobial activity against Candida famata after 48 hrs by M27-A method
Candida albicans [19] = test: Antimicrobial activity against Candida albicans after 48 hrs by NCCLS microdilution method; type: functional
Nakaseomyces glabratus [20] = test: Antimicrobial activity against Candida glabrata after 24 hrs by M27-A3 method; type: functional
Candida albicans [21] = test: Antimicrobial activity against Candida albicans isolate S at 5 ug/ml grown on Muller-Hinton agar medium after 48 hrs by disk diffusion method; type: functional; outline: as §1
Kluyveromyces marxianus = test: Antimicrobial activity against Candida kefyr after 24 hrs by M27-A3 method; type: functional
Candida albicans [22] = test: Antimicrobial activity against Candida albicans isolate C after 24 hrs by microdilution method; type: functional
Outline: (§5)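 Broth microdilution in microtiter plates, read spectrophotometrically at 490 nm. MIC taken as the lowest drug dilution giving 50% growth inhibition. C. krusei […] run as control in each run. Read at 24 h and 48 h; trailing growth noted at 48 h.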

Candida tropicalis [23] = test: Antimicrobial activity against Candida tropicalis after 48 hrs by NCCLS microdilution method; type: functional
Nakaseomyces glabratus [24] = test: Antimicrobial activity against Candida glabrata after 48 hrs by 80% endpoint M27-A2 method; type: functional
Candida albicans [25] = test: Antimicrobial activity against Candida albicans obtained from tracheal suction of patient 24 days after admission by EUCAST microdilution method; type: functional; settings: Trachea, 576 h; outline: as §3
Candida albicans [26] = test: Antimicrobial activity against Candida albicans after 48 hrs by broth microdilution method; type: functional
Candida albicans [27] = test: Antimicrobial activity against Candida albicans isolate R at 5 ug/ml grown on RPMI 1640 medium after 24 hrs by disk diffusion method; type: functional; outline: as §1
Candida albicans [28] = test: Antimicrobial activity against Candida albicans obtained from tracheal suction of patient 5 days after admission by EUCAST microdilution method; type: functional; settings: Trachea, 120 h; outline: as §3
[29] = test system: Meyerozyma guilliermondii; test: Antimicrobial activity against Candida guilliermondii after 24 hrs by M27-A3 method; type: functional
Nakaseomyces glabratus [30] = test: Antimicrobial activity against Candida glabrata after 48 hrs
Candida albicans [31] = test: Antimicrobial activity against Candida albicans isolate R after 24 hrs by microdilution method; type: functional; outline: as §5
[32] = test system: Meyerozyma guilliermondii; test: Antimicrobial activity against Candida guilliermondii after 48 hrs by M27-A method
Nakaseomyces glabratus [33] = test: Antimicrobial activity against Candida glabrata after 48 hrs by 50% endpoint M27-A2 method; type: functional
Pichia kudriavzevii [34] = test: Antimicrobial activity against Candida krusei after 48 hrs by 80% endpoint M27-A2 method; type: functional
Candida albicans [35] = test: Antimicrobial activity against Candida albicans isolate S at 5 ug/ml grown on RPMI 1640 medium after 24 hrs by disk diffusion method; type: functional; outline: as §1
Candida albicans [36] = test: Antimicrobial activity against Candida albicans isolate C after 48 hrs by microdilution method; type: functional; outline: as §5
Candida albicans [37] = test: Antimicrobial activity against Candida albicans isolate R obtained from urine of patient 38 days after admission by Etest; type: functional; outline: as §4

What does the source list for `CC[C@H](C)C[C@H](C)CCCCCCCCC(=O)N[C@H]1C[C@@H](O)[C@@H](NCCN)NC(=O)[C@@H]2[C@@H](O)CCN2C(=O)[C@H]([C@H](O)CCN)NC(=O)[C@H]([C@H](O)[C@@H](O)c2ccc(O)cc2)NC(=O)[C@@H]2C[C@@H](O)CN2C(=O)[C@H]([C@@H](C)O)NC1=O` [CASPOFUNGIN]?
Activity (Candida albicans [1]): inactive; inhibition zone (IZ) (Candida albicans [2]): 6.2 mm; growth inhibition (GI) (Candida albicans [3]): Active; MIC (Candida albicans [4]): 0.06 µg/mL (≈ 0.0549 µM); MIC90 (Candida albicans [5]): 0.25 µg/mL (≈ 0.229 µM); MIC90 (Nakaseomyces glabratus [6]): 0.5 µg/mL (≈ 0.457 µM); MIC90 (Pichia kudriavzevii [7]): 2 µg/mL (≈ 1.83 µM); MIC90 (Clavispora lusitaniae): 0.25 µg/mL (≈ 0.229 µM); MIC (Candida albicans [8]): 0.5 µg/mL (≈ 0.457 µM); growth inhibition (GI) (Candida albicans [9]): inactive; growth inhibition (GI) (Candida albicans [10]): inactive; Activity (Candida albicans [11]): Active; inhibition zone (IZ) (Candida albicans [12]): 11.9 mm; MIC90 (Pichia kudriavzevii [13]): 0.25 µg/mL (≈ 0.229 µM); MIC90 (Candida tropicalis [14]): 0.5 µg/mL (≈ 0.457 µM); inhibition zone (IZ) (Candida albicans [15]): 13.4 mm; inhibition zone (IZ) (Candida albicans [16]): 12.1 mm; MIC (Candida albicans [17]): 32 µg/mL (≈ 29.3 µM); inhibition zone (IZ) (Candida albicans [18]): 12.5 mm; MIC90 (Debaryomyces hansenii): > 8 µg/mL; MIC90 (Candida albicans [19]): 0.5 µg/mL (≈ 0.457 µM); MIC90 (Nakaseomyces glabratus [20]): 0.06 µg/mL (≈ 0.0549 µM); inhibition zone (IZ) (Candida albicans [21]): 20.4 mm; MIC90 (Kluyveromyces marxianus): 0.015 µg/mL (≈ 0.0137 µM); MIC (Candida albicans [22]): ≤ 0.06 µg/mL; MIC90 (Candida tropicalis [23]): 0.5 µg/mL (≈ 0.457 µM); MIC90 (Nakaseomyces glabratus [24]): 1 µg/mL (≈ 0.915 µM); MIC (Candida albicans [25]): 0.25 µg/mL (≈ 0.229 µM); MIC90 (Candida albicans [26]): 0.25 µg/mL (≈ 0.229 µM); inhibition zone (IZ) (Candida albicans [27]): 8.6 mm; MIC (Candida albicans [28]): 0.25 µg/mL (≈ 0.229 µM); MIC90 [29]: 1 µg/mL (≈ 0.915 µM); MIC90 (Nakaseomyces glabratus [30]): 0.25 µg/mL (≈ 0.229 µM); MIC (Candida albicans [31]): 1 µg/mL (≈ 0.915 µM); MIC90 [32]: > 8 µg/mL; MIC90 (Nakaseomyces glabratus [33]): 1 µg/mL (≈ 0.915 µM); MIC90 (Pichia kudriavzevii [34]): 2 µg/mL (≈ 1.83 µM); inhibition zone (IZ) (Candida albicans [35]): 20.6 mm; MIC (Candida albicans [36]): ≤ 0.06 µg/mL; MIC (Candida albicans [37]): > 32 µg/mL
